Source: ChEMBL document CHEMBL3045883, “Antifungal effects of different organic extracts from Melia azedarach L. on phytopathogenic fungi and their isolated active components” (J Agric Food Chem, 2003)
In brackets after ≈: the same amount, converted by molar mass.

Columns and labels:
Fusarium verticillioides [1] = experiment: Antifungal activity against Fusarium verticillioides assessed as growth inhibition at 0.8 mg/mL after 48 hr by inverted light microscopic analysis; format: functional; conditions: read-out: GI
In short: (§1)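 Broth microdilution: F. verticillioides conidia, 4 days old, from a monosporic culture, in glucose-mineral salts medium at 1 × 10^5 conidia/mL. Pure compounds in DMSO added to wells in duplicate ([…]; final DMSO 2–4%). Controls were spore wells with or without DMSO. Percent growth (0–100) scored visually by inverted light microscope, always by the same operator. IC50 derived by Probit analysis.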

Fusarium verticillioides [2] = experiment: Antifungal activity against Fusarium verticillioides assessed as growth inhibition at 0.6 mg/mL after 48 hr by inverted light microscopic analysis; format: functional; conditions: read-out: GI; in short: as §1
Fusarium verticillioides [3] = experiment: Antifungal activity against Fusarium verticillioides assessed as growth inhibition after 48 hr by inverted light microscopic analysis; format: functional, organism-based; in short: as §1
Fusarium verticillioides [4] = experiment: Fungistatic activity against Fusarium verticillioides after 48 hr by broth microdilution method; format: functional; in short: as §1
Fusarium verticillioides [5] = experiment: Antifungal activity against Fusarium verticillioides assessed as growth inhibition at 0.2 mg/mL after 48 hr by inverted light microscopic analysis; format: functional; conditions: read-out: GI; in short: as §1
Fusarium verticillioides [6] = experiment: Antifungal activity against Fusarium verticillioides assessed as growth inhibition at 0.4 mg/mL after 48 hr by inverted light microscopic analysis; format: functional; conditions: read-out: GI; in short: as §1

| Compound | inhibition of growth at 800 µg/mL (Fusarium verticillioides [1]) [%] | inhibition of growth at 600 µg/mL (Fusarium verticillioides [2]) [%] | IC50 (Fusarium verticillioides [3]) [µg/mL] | growth inhibition (GI) (Fusarium verticillioides [3]) | MIC (Fusarium verticillioides [4]) [µg/mL] | inhibition of growth at 200 µg/mL (Fusarium verticillioides [5]) [%] | inhibition of growth at 400 µg/mL (Fusarium verticillioides [6]) [%] |
| --- | --- | --- | --- | --- | --- | --- | --- |
| COc1cc(C2OCC3C(c4ccc(O)c(OC)c4)OCC23)ccc1O (racemic) [(+/-)-PINORESINOL] | 40 | 20 | 760 (≈ 2120 µM) | Dose-dependent effect | 1000 (≈ 2790 µM) | – | – |
| COc1cc(/C=C/C=O)ccc1O [CONIFERYL ALDEHYDE] | – | – | 240 (≈ 1350 µM) | Dose-dependent effect | 400 (≈ 2240 µM) | 20 | – |
| COc1cc(C=O)ccc1O [VANILLIN] | – | – | 300 (≈ 1970 µM) | Dose-dependent effect | 600 (≈ 3940 µM) | 20 | 65 |
